Data published in ChEMBL document CHEMBL1955763, “Antimicrobial activity of sulfonamides containing 5-chloro-2-hydroxybenzaldehyde and 5-chloro-2-hydroxybenzoic acid scaffold” (Eur J Med Chem, 2012).
≈ marks a conversion by molar mass, not a printed value.

Legend:
Type in all cases: functional
Mycobacterium kansasii [1] = test: Antimycobacterial activity against Mycobacterium kansasii 6509/96 after 21 days; conditions: 6509/96, 504 h
How it was run: (§1)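 Micromethod MIC in Sula semisynthetic medium, with compounds added as DMSO solutions at […]. Incubation at 37 °C. Inocula: M. kansasii 235/80 at dilution 10⁻⁴, clinical isolate 6509/96 at 10⁻⁵.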

Nakaseomyces glabratus = test: Antifungal activity against Candida glabrata 20/I after 24 hrs by broth microdilution method
How it was run: (§2)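 Microdilution broth per CLSI M27-A3 (yeasts) or M38-A2 (moulds) in RPMI 1640 with glutamine, buffered to pH 7.0 with 0.165 mol MOPS. Compounds were in DMSO. Final inoculum was 5 × 10³ ± 0.2 CFU/mL. Other conditions matched the antibacterial assay, with MIC as IC₉₀ read visually and at 540 nm. Determined twice, in duplicate.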

Mycobacterium kansasii [2] = test: Antimycobacterial activity against Mycobacterium kansasii 6509/96 after 14 days; conditions: 6509/96, 336 h; how it was run: as §1
Staphylococcus aureus [3] = test: Antibacterial activity against methicillin-resistant Staphylococcus aureus H 5996/08 after 24 hrs by broth microdilution method; conditions: H 5996/08, 24 h
How it was run: (§3)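 Microdilution broth method modified from M07-A07, in Mueller-Hinton broth at pH 7.4 (±0.2). Compounds were dissolved in DMSO. Inoculum was made in sterile water to 0.5 McFarland (1.5 × 10⁸ CFU/mL). MIC was taken as IC₉₀, meaning ≥90% growth reduction versus the drug-free control. Growth was read visually and by absorbance at 540 nm.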

Candida albicans = test: Antifungal activity against Candida albicans ATCC 44857 after 24 hrs by broth microdilution method; conditions: ATCC 44857, 24 h; how it was run: as §2
Staphylococcus aureus [4] = test: Antibacterial activity against methicillin-resistant Staphylococcus aureus H 5996/08 after 48 hrs by broth microdilution method; conditions: H 5996/08, 48 h; how it was run: as §3
Mycobacterium avium [5] = test: Antimycobacterial activity against isoniazid-, rifampicin-, ofloxacin-, ethambutol-resistant Mycobacterium avium 330/88 after 14 days; conditions: 330/88, 336 h
How it was run: (§4)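 Micromethod in Sula semisynthetic medium, with compounds added as DMSO solutions over a two-fold series from 1000 down to 1. Inoculum for M. avium 330/88 was a 10⁻⁵ dilution. Plates were incubated at 37 °C and MIC was read after 14 and 21 days.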

Mycobacterium kansasii [6] = test: Antimycobacterial activity against Mycobacterium kansasii 235/80 after 14 days; conditions: 235/80, 336 h; how it was run: as §1
Mycobacterium kansasii [7] = test: Antimycobacterial activity against Mycobacterium kansasii 235/80 after 7 days; conditions: 235/80, 168 h; how it was run: as §1
Trichosporon asahii = test: Antifungal activity against Trichosporon asahii 1188 after 24 hrs by broth microdilution method; conditions: Trichosporon asahii, 1188, 24 h; how it was run: as §2
Pichia kudriavzevii = test: Antifungal activity against Candida krusei E58 after 24 hrs by broth microdilution method; conditions: E58, 24 h; how it was run: as §2
Candida tropicalis = test: Antifungal activity against Candida tropicalis 156 after 24 hrs by broth microdilution method; conditions: Candida tropicalis, 156, 24 h; how it was run: as §2
Aspergillus fumigatus = test: Antifungal activity against Aspergillus fumigatus 231 after 24 hrs by broth microdilution method; conditions: Aspergillus fumigatus, 231, 24 h; how it was run: as §2
[8] = system: Staphylococcus epidermidis; test: Antibacterial activity against methicillin-resistant Staphylococcus epidermidis H 6966/08 after 48 hrs by broth microdilution method; conditions: H 6966/08, 48 h; how it was run: as §3
Staphylococcus aureus [9] = test: Antibacterial activity against Staphylococcus aureus CCM 4516/08 after 48 hrs by broth microdilution method; conditions: CCM 4516/08, 48 h
How it was run: (§5)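 Broth microdilution modified from standard M07-A07 in Mueller-Hinton broth at pH 7.4 (±0.2). Compounds were dissolved in DMSO. Inoculum in sterile water was adjusted to 0.5 McFarland (1.5 × 10⁸ CFU/mL). MIC was taken as IC₉₀, i.e. ≥90% growth reduction versus control, read visually and spectrophotometrically at 540 nm.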

Staphylococcus aureus [10] = test: Antibacterial activity against Staphylococcus aureus CCM 4516/08 after 24 hrs by broth microdilution method; conditions: CCM 4516/08, 24 h; how it was run: as §3
[11] = system: Trichophyton mentagrophytes; test: Antifungal activity against Trichophyton mentagrophytes 445 after 24 hrs by broth microdilution method; conditions: Trichophyton mentagrophytes, 445, 24 h
Mycobacterium kansasii [12] = test: Antimycobacterial activity against Mycobacterium kansasii 6509/96 after 7 days; conditions: 6509/96, 168 h; how it was run: as §1
[13] = system: Mycobacterium tuberculosis; test: Antimycobacterial activity against Mycobacterium tuberculosis H37Rv 331/88 after 14 days; conditions: H37Rv 331/88, 336 h
[14] = system: Staphylococcus epidermidis; test: Antibacterial activity against methicillin-resistant Staphylococcus epidermidis H 6966/08 after 24 hrs by broth microdilution method; conditions: H 6966/08, 24 h; how it was run: as §3
Mycobacterium kansasii [15] = test: Antimycobacterial activity against Mycobacterium kansasii 235/80 after 21 days; conditions: 235/80, 504 h; how it was run: as §1
[16] = system: Mycobacterium tuberculosis; test: Antimycobacterial activity against Mycobacterium tuberculosis H37Rv 331/88 after 21 days; conditions: H37Rv 331/88, 504 h; how it was run: as §4
Mycobacterium avium [17] = test: Antimycobacterial activity against isoniazid-, rifampicin-, ofloxacin-, ethambutol-resistant Mycobacterium avium 330/88 after 21 days; conditions: 330/88, 504 h; how it was run: as §4
Lichtheimia corymbifera = test: Antifungal activity against Absidia corymbifera 272 after 24 hrs by broth microdilution method; conditions: Lichtheimia corymbifera, 272, 24 h; how it was run: as §2
Escherichia coli = test: Antibacterial activity against Escherichia coli CCM 4517 after 24 hrs by broth microdilution method; conditions: CCM 4517, 24 h; how it was run: as §5

Structure (SMILES)	MIC (Mycobacterium kansasii [1])	MIC (Nakaseomyces glabratus)	MIC (Mycobacterium kansasii [2])	MIC (Staphylococcus aureus [3])	MIC (Candida albicans)	MIC (Staphylococcus aureus [4])	MIC (Mycobacterium avium [5])	MIC (Mycobacterium kansasii [6])	MIC (Mycobacterium kansasii [7])	MIC (Trichosporon asahii)	MIC (Pichia kudriavzevii)	MIC [8]	MIC (Staphylococcus aureus [9])	MIC (Staphylococcus aureus [10])	MIC (Mycobacterium kansasii [12])	MIC [13]	MIC [14]	MIC (Mycobacterium kansasii [15])	MIC [16]	MIC (Mycobacterium avium [17])	also measured
Cc1cc(C)nc(NS(=O)(=O)c2ccc(/N=C/c3cc(Cl)ccc3O)cc2)n1	250 µM (≈ 104 µg/mL)	> 125 µM	125 µM (≈ 52.1 µg/mL)	125 µM (≈ 52.1 µg/mL)	> 125 µM	250 µM (≈ 104 µg/mL)	62.5 µM (≈ 26.1 µg/mL)	125 µM (≈ 52.1 µg/mL)	62.5 µM (≈ 26.1 µg/mL)	> 125 µM	> 125 µM	> 500 µM	500 µM (≈ 208 µg/mL)	250 µM (≈ 104 µg/mL)	125 µM (≈ 52.1 µg/mL)	250 µM (≈ 104 µg/mL)	> 500 µM	250 µM (≈ 104 µg/mL)	500 µM (≈ 208 µg/mL)	125 µM (≈ 52.1 µg/mL)	MIC (Candida tropicalis): > 125 µM; MIC (Aspergillus fumigatus): > 125 µM; MIC [11]: > 125 µM; MIC (Lichtheimia corymbifera): > 125 µM; MIC (Escherichia coli): 500 µM (≈ 208 µg/mL)
Nc1ccc(S(=O)(=O)Nc2ncccn2)cc1 [SULFADIAZINE]	8 µM (≈ 2 µg/mL)		8 µM (≈ 2 µg/mL)	500 µM (≈ 125 µg/mL)		> 500 µM	62.5 µM (≈ 15.6 µg/mL)	16 µM (≈ 4 µg/mL)	16 µM (≈ 4 µg/mL)			> 500 µM	> 500 µM	500 µM (≈ 125 µg/mL)	8 µM (≈ 2 µg/mL)	32 µM (≈ 8.01 µg/mL)	> 500 µM	32 µM (≈ 8.01 µg/mL)	62.5 µM (≈ 15.6 µg/mL)	62.5 µM (≈ 15.6 µg/mL)	
O=C(Nc1ccc(S(=O)(=O)Nc2nccs2)cc1)c1cc(Cl)ccc1O	8 µM (≈ 3.28 µg/mL)	> 125 µM	8 µM (≈ 3.28 µg/mL)	> 125 µM	> 125 µM	> 125 µM	250 µM (≈ 102 µg/mL)	16 µM (≈ 6.56 µg/mL)	8 µM (≈ 3.28 µg/mL)	> 125 µM	> 125 µM	> 125 µM	> 125 µM	> 125 µM	8 µM (≈ 3.28 µg/mL)	250 µM (≈ 102 µg/mL)	> 125 µM	16 µM (≈ 6.56 µg/mL)	250 µM (≈ 102 µg/mL)	250 µM (≈ 102 µg/mL)	MIC (Candida tropicalis): > 125 µM; MIC (Aspergillus fumigatus): > 125 µM; MIC [11]: > 125 µM; MIC (Lichtheimia corymbifera): > 125 µM
O=C(Nc1ccc(S(=O)(=O)Nc2ncccn2)cc1)c1cc(Cl)ccc1O	8 µM (≈ 3.24 µg/mL)		8 µM (≈ 3.24 µg/mL)	31.2 µM (≈ 12.7 µg/mL)		31.2 µM (≈ 12.7 µg/mL)	62.5 µM (≈ 25.3 µg/mL)	8 µM (≈ 3.24 µg/mL)	4 µM (≈ 1.62 µg/mL)			> 500 µM	125 µM (≈ 50.6 µg/mL)	125 µM (≈ 50.6 µg/mL)	4 µM (≈ 1.62 µg/mL)	125 µM (≈ 50.6 µg/mL)	> 500 µM	16 µM (≈ 6.48 µg/mL)	250 µM (≈ 101 µg/mL)	62.5 µM (≈ 25.3 µg/mL)	
Cc1cc(C)nc(NS(=O)(=O)c2ccc(N)cc2)n1 [SULFAMETHAZINE]	32 µM (≈ 8.91 µg/mL)		16 µM (≈ 4.45 µg/mL)	500 µM (≈ 139 µg/mL)		> 500 µM	32 µM (≈ 8.91 µg/mL)	32 µM (≈ 8.91 µg/mL)	16 µM (≈ 4.45 µg/mL)			> 500 µM	> 500 µM	500 µM (≈ 139 µg/mL)	16 µM (≈ 4.45 µg/mL)	62.5 µM (≈ 17.4 µg/mL)	> 500 µM	125 µM (≈ 34.8 µg/mL)	125 µM (≈ 34.8 µg/mL)	62.5 µM (≈ 17.4 µg/mL)	
Cc1cc(NS(=O)(=O)c2ccc(/N=C/c3cccc(Cl)c3)cc2)no1	4 µM (≈ 1.5 µg/mL)	500 µM (≈ 188 µg/mL)	4 µM (≈ 1.5 µg/mL)	31.2 µM (≈ 11.7 µg/mL)	500 µM (≈ 188 µg/mL)	62.5 µM (≈ 23.5 µg/mL)	32 µM (≈ 12 µg/mL)	8 µM (≈ 3.01 µg/mL)	4 µM (≈ 1.5 µg/mL)	500 µM (≈ 188 µg/mL)	500 µM (≈ 188 µg/mL)	> 500 µM	62.5 µM (≈ 23.5 µg/mL)	31.2 µM (≈ 11.7 µg/mL)	4 µM (≈ 1.5 µg/mL)	62.5 µM (≈ 23.5 µg/mL)	> 500 µM	8 µM (≈ 3.01 µg/mL)	125 µM (≈ 47 µg/mL)	62.5 µM (≈ 23.5 µg/mL)	MIC (Candida tropicalis): 500 µM (≈ 188 µg/mL); MIC (Aspergillus fumigatus): 500 µM (≈ 188 µg/mL); MIC [11]: 500 µM (≈ 188 µg/mL); MIC (Lichtheimia corymbifera): 500 µM (≈ 188 µg/mL)
NNC(=O)c1ccncc1 [ISONIAZID]	8 µM (≈ 1.1 µg/mL)		4 µM (≈ 0.549 µg/mL)				> 250 µM	> 250 µM	> 250 µM						4 µM (≈ 0.549 µg/mL)	0.5 µM (≈ 0.0686 µg/mL)		> 250 µM	1 µM (≈ 0.137 µg/mL)	> 250 µM	
Cc1cc(NS(=O)(=O)c2ccc(NC(=O)c3cccc(Cl)c3)cc2)no1	8 µM (≈ 3.13 µg/mL)	500 µM (≈ 196 µg/mL)	8 µM (≈ 3.13 µg/mL)	> 500 µM	500 µM (≈ 196 µg/mL)	> 500 µM	500 µM (≈ 196 µg/mL)	8 µM (≈ 3.13 µg/mL)	2 µM (≈ 0.784 µg/mL)	500 µM (≈ 196 µg/mL)	500 µM (≈ 196 µg/mL)	> 500 µM	> 500 µM	> 500 µM	8 µM (≈ 3.13 µg/mL)	500 µM (≈ 196 µg/mL)	> 500 µM	8 µM (≈ 3.13 µg/mL)	500 µM (≈ 196 µg/mL)	500 µM (≈ 196 µg/mL)	MIC (Candida tropicalis): 500 µM (≈ 196 µg/mL); MIC (Aspergillus fumigatus): 500 µM (≈ 196 µg/mL); MIC [11]: 500 µM (≈ 196 µg/mL); MIC (Lichtheimia corymbifera): 500 µM (≈ 196 µg/mL)
